# Bioassay records (PubChem BioAssay)
# MrgX1 antagonist – antagonists of human MrgX1 receptor | Q96LB2 | MRGX1-HEK293 calcium flux, Fluo-4, BAM8-22 antagonism; active compounds read low | B-score at 10 µM | actives 1.3% (n = 310,000) | AID 588676;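 active = calcium-response B-score plate-corrected more than 3 library SD below zero, starting fluorescence within 5 deviations, no agonist response on first addition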;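 note: peak minus trough fluorescence over baseline after final BAM8-22 challenge near maximal dose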
# Target sequence (Q96LB2 whole entry, looked up): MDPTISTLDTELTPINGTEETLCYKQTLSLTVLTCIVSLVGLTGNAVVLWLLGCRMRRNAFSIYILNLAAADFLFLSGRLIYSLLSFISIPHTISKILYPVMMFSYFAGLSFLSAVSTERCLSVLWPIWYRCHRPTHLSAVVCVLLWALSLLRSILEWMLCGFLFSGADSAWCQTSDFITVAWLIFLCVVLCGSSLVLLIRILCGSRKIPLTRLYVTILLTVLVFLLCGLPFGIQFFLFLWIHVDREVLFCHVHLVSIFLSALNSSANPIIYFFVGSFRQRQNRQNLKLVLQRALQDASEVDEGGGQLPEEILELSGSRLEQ
# RGS4 act – potentiators or activators of RGS4; actives 0.92% (n = 310,000); HEK293 M3R/inducible RGS4, carbachol calcium flux Fluo4; active compounds read low; B-score at 10 µM;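 active = B-score of the integrated calcium signal more than 4 SD below the library mean, with starting fluorescence not abnormally high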;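 note: negative B-score means reduced calcium response which marks RGS4 activation or potentiation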
#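 System: HEK293 FlpIn-TREx cells, stable M3R, doxycycline-inducible RGS4. Timing: overnight RGS4 induction, 30 min dye load 37 °C, 20 min compound RT. Also added: carbachol, ECmax concentration. Measured by: Fluo4 fluorescence kinetic imaging of calcium. Evaluation: integrated calcium ratio converted to B score.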
# MrgX1 ag – human MrgX1 receptor agonism, primary screen; actives 0.44% (n = 310,000); Q96LB2; MrgX1-HEK293 cells, Fluo-4 calcium fluorescence, agonist mode; active compounds read high; B-score at 10 µM;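 active = calcium response B-score plate-corrected fluorescence ratio at least 3 library SD, with starting fluorescence B-score inside 5 SD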
#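 System: HEK293 cells stably expressing human MrgX1 receptor; Dosing: test compound in the initial addition of three; Schedule: overnight plating, then 30 min 37 °C plus 30 min room-temperature dye loading; Detection: kinetic calcium dye fluorescence, Fluo-4 NW; Controls: per-plate positive and negative controls for Z′ factor.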
# RGS4 inh – human RGS4 inhibition; actives 0.45% (n = 310,000); B-score at 10 µM; P49798; HEK293 M3R/RGS4 inducible, Fluo-4 calcium flux; active compounds read high; triggered by carbachol at its EC20;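 active = B-score, a plate-corrected calcium signal, over three deviations above library mean, with baseline fluorescence within five deviations of library mean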;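 note: RGS4 expression induced by doxycycline in cells with stable M3 receptor; B-score is computed from the integrated fluorescence ratio over baseline after carbachol; higher B-score means a larger calcium signal and so more RGS4 inhibition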
# Target sequence (P49798 whole entry, looked up): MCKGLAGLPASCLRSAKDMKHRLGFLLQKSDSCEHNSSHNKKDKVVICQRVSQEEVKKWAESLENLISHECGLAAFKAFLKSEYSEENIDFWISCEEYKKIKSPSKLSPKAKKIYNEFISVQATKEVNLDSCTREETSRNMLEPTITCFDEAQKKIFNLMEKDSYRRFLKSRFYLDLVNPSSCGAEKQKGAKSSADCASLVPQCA
# MrgX1 PAM – human MrgX1 positive allosteric modulation, primary screen; Q96LB2; MrgX1-HEK293, Fluo-4 calcium flux, FDSS; active compounds read high; B-score at 10 µM; actives 0.63% (n = 310,000); AID 588675;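 active = plate-corrected calcium response at least 3 library SD above typical, normal starting fluorescence, not activating the receptor alone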;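 note: compound read alongside a low EC10 to EC30 dose of BAM8-22 agonist; peak minus trough fluorescence over baseline measured at the second addition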
# * hit, by the source's call; i = inactive; x = not tested or not shown. A selection: hits, their analogues and other compounds. The true share with any hit is near 3.5%.
SMILES,MrgX1 antagonist,RGS4 act,MrgX1 ag,RGS4 inh,MrgX1 PAM
CCn1c(C)nc2cc(C(=O)NNC(=O)Nc3cccc(Cl)c3)ccc21,-6.31*,i,i,i,i
CC(OC(=O)CNC(=O)c1ccc(Cl)cc1)C(=O)NC1CCCCC1C (stereo not given),i,i,i,i,i
O=C(O)c1sccc1SCc1ccc(Cl)cc1Cl,i,i,i,i,i
C(C#CCCCCCCCCC[n+]1ccccc1)#CCCCCCCCCC[n+]1ccccc1,i,-12.2*,i,i,i
COc1ccc2c(c1)OC[C@H]1[C@H]2N2C(=O)c3cc(OC)c(OC)cc3NC(=O)[C@@]2(C)[C@H]1c1ccccc1,i,x,i,x,i
Cc1ccccc1Nc1nc(N)nc(COC(=O)[C@@H](NC(=O)c2ccccc2Cl)C(C)C)n1,i,i,i,i,i
COc1cc(N(C)C)c([N+](=O)[O-])cc1C(=O)NC(C)CNc1ccc([N+](=O)[O-])cc1Cl (stereo not given),-6.13*,i,i,i,i
CC(=O)N1CCN(c2ccc(NC(=O)C(C)Oc3ccc(Cl)cc3Cl)cc2)CC1 (stereo not given),-7.08*,i,i,i,i
CCN(CC)CCCNC(=O)CSc1c2c(nc3cc(Cl)ccc13)CCCC2,i,-7.23*,i,i,i
C=CCOc1ccc(CNCCc2ccc(S(N)(=O)=O)cc2)cc1,i,-7.36*,i,i,i
Cc1cc(C)n(CC(=O)N/N=C/c2cccs2)n1,-4.62*,i,i,i,i
Nc1ccnn1Cc1ccncc1,i,i,i,i,i
CCC1Oc2ccccc2N(CC(=O)NCCCN2CCN(Cc3ccccc3)CC2)C1=O (stereo not given),-5.32*,i,i,i,i
CCC(=O)Oc1ccc(C2NC(=O)c3ccccc3O2)cc1OC (stereo not given),i,-7.59*,i,i,i
Cc1ccc(-c2csc(Cc3nc(-c4cc5ccccc5oc4=O)cs3)n2)cc1,i,-6.98*,i,i,i
CC(=O)OCCNc1cc(SCc2ccco2)c2nonc2c1[N+](=O)[O-],i,i,i,i,i
COc1ccc(OC)c2c1cc(C(=O)N[C@@H](Cc1ccccc1)C(=O)O)n2C,i,i,i,i,i
CS(=O)(=O)N1CCN(C(=O)C2c3ccccc3Oc3ccccc32)CC1,i,-7.48*,i,i,i
COc1nc(N(c2ccccc2)c2ccccc2)nc(-n2ccnc2)n1,i,i,i,i,12.1*
O=C(Nc1ccc(Oc2ccccc2)cc1)C1CCN(c2c3c(nc4ncnn24)CCC3)CC1,i,-11.8*,i,i,i
COc1cc([N+](=O)[O-])cc(/C=N/NC(=O)c2cc(-c3ccccc3)nc3ccccc23)c1O,i,i,i,i,9.97*
ON=C1c2cc(OCCN3CCCCC3)ccc2-c2ccc(OCCN3CCCCC3)cc21,i,i,i,i,i
CC(C)Oc1ccc(C(=O)OC(C)C(=O)NC2CCCCC2C)cc1 (stereo not given),i,i,i,i,i
CCC(NC(C)C)C(O)c1ccc(O)c(O)c1 (stereo not given),i,i,26.5*,i,i
O=S(=O)(c1ccc(-c2ccon2)s1)N1CCCC1,i,i,i,i,i
SMILES,MrgX1 antagonist,RGS4 act,MrgX1 ag,RGS4 inh,MrgX1 PAM
CN1C(=O)Cc2cc(S(=O)(=O)Nc3ccc(Cl)cc3)ccc21,i,i,i,i,i
CC(/C=N/NC(=O)CSc1nnc(SCc2ccccc2)s1)=C\c1ccco1,i,i,i,i,i
Cc1cccc(N2CCN(C(=O)COc3ccc4c(C)cc(=O)oc4c3C)CC2)c1C,i,i,i,i,i
CN(C)CCCN1C(=O)C(O)=C(C(=O)c2cccs2)C1c1cccc([N+](=O)[O-])c1 (stereo not given),i,i,i,i,6.55*
COCCN=c1scc(C)n1/N=C/C1CC2C=CC1C2 (stereo not given),i,i,i,i,i
COc1ccc(-c2cc(C(=O)Nc3ccccc3O)c3ccccc3n2)cc1OC,i,-7.31*,i,i,i
Cc1ccc(S(=O)(=O)NCc2ccccc2)cc1C(=O)NCC(C)(C)N1CCOCC1,i,i,i,i,i
CC(C(=O)NN)c1ccc([N+](=O)[O-])cc1 (stereo not given),i,i,i,i,9.24*
CCOC(=O)c1cc2c(=O)n3cccc(C)c3nc2n(Cc2ccco2)c1=NC(=O)c1ccccc1,i,-7.2*,i,i,i
Cc1ccc(NC(=O)COC(=O)C2CC3C=CC2C3)cc1S(=O)(=O)N1CCCCC1 (stereo not given),i,i,i,i,i
CCOc1ccc(N(CC(=O)NC2CC2)S(=O)(=O)c2ccc(C)cc2)cc1,i,i,i,i,i
Cc1oc(-c2ccccc2Cl)nc1CN1CCCCC1c1cccnc1 (stereo not given),i,i,40.6*,i,i
COc1ccccc1C(=O)C1CCCN(C(=O)c2cccc(Cn3cccn3)c2)C1 (stereo not given),i,i,i,i,i
COC(=O)c1c(N2C(=O)[C@H]3[C@@H](C2=O)[C@]2(C(=O)Nc4ccccc42)N2CCC[C@@H]32)sc(C)c1C,i,i,i,i,i
CN(C(=O)COC(=O)c1cccc(S(=O)(=O)N2CCCCCC2)c1)C1CCS(=O)(=O)C1 (stereo not given),i,i,i,i,i
O=C(CCS(=O)(=O)c1ccc(Br)cc1)NCc1ccc(F)cc1,i,i,i,i,i
COc1cccc(/C=C/c2ccc3cccc(O)c3n2)c1OC,i,-7.36*,i,i,i
O=C(NCCNCc1cccs1)c1ccccc1F,i,i,i,i,i
COc1ccc(N2CCN(Cc3cc4c(cc3Br)OCCO4)CC2)cc1,i,-7*,i,i,i
Fc1ccccc1CNc1nc(-c2cccnc2)nc2ccccc12,i,-9.1*,37.8*,i,i
COC(=O)c1ccccc1NC(=O)CN1CCN(C23CC4CC(CC(C4)C2)C3)CC1,i,-8.02*,i,i,i
CC[C@@H](C)[C@H](NC(=O)OC(C)(C)C)c1nnc(S(=O)(=O)Cc2cc(C)ccc2C)o1,i,i,i,i,7.07*
CCCOc1ccc(C(=O)NNC(=S)NC(C)=O)cc1,i,i,i,i,i
